By IC50 is commonly meant the point on the concentration scale where inhibition reaches its midpoint. A word on the inhibition in vivo: it is the percentage by which the read-out fell short of the control.

The test system of one data set is MDA-MB-231. Kind of data set: Antitumor activity against human MDA-MB-231 cells after 24 hrs by MTT assay. It counts as functional, cell-based. The note with it: MDA-MB-231, 24 h. In a few lines:
(§1)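 Seeded at 5.0 × 10⁴ cells/mL and cultured 24 h, then exposed 24 h to serial dilutions made from a DMSO solution. MTT (5 mg/mL) added for 4 h, formazan dissolved in DMSO, A570 read. IC50 taken by linear regression of concentration-response curves; mean of at least three independent experiments.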

Data set [1] in a line: Cytotoxicity against human HSF cells after 24 hrs by MTT assay. In kind it is cell-based. In a few lines: as §1
In general terms: Tetrazolium assays rely on reduction of a dye to a coloured formazan, in cell work by metabolically active cells.

The subject of a further data set is MCF7. Kind of data set: Antitumor activity against human MCF7 cells after 24 hrs by MTT assay. It counts as functional, cell-based. The conditions noted are these: MCF7, 24 h. In a few lines:
as §1

A further data set deals with L929. Nature of the data set: Cytotoxicity against mouse L929 cells after 24 hrs by MTT assay. In kind it is cell-based. The conditions noted are these: L929, 24 h. In a few lines:
as §1

A further data set has as its system HCT-15. Nature of the data set: Antitumor activity against human HCT15 cells after 24 hrs by MTT assay. In kind it is functional, cell-based. The conditions noted are these: HCT-15, 24 h. Summed up: as §1
The next data set concerns CNE. Nature of the data set: Antitumor activity against human CNE cells after 24 hrs by MTT assay. In kind it is functional, cell-based. In a few lines:
as §1

For the next data set, the system named is Mus musculus. Kind of data set: Toxicity in KM mouse harboring mouse S180 cells xenograft assessed as body weight change at 25 mg/kg, ip administered qd for 9 days measured on 10th day (reference value: +39.1%). In kind it is organism-based, CCRF S-180. Set-up: dose 25 mg/kg, route intraperitoneal. The note with it: in vivo, 216 h. In a few lines: (§2)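 S-180 sarcoma cells (2 × 10⁶ in 0.2 ml saline) injected subcutaneously at the femur of male SPF KM mice, seven weeks old, 18–22 g; groups of 10. Dosing began 24 h later, i.p. once daily for 9 days, in 0.5% DMSO/1% Tween 80 diluted with saline; controls received vehicle. Body weight followed; tumors excised and weighed on day 10. Inhibition = (control − treated mean tumor weight)/control × 100%.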

The test system of data set [2] is CCRF S-180. Kind of data set: Antitumor activity against mouse S180 cells xenografted in KM mouse assessed as tumor weight inhibition rate at 25 mg/kg, ip administered qd for 9 days measured on 10th day. It counts as functional. The conditions noted are these: CCRF S-180, ip, 216 h, route intraperitoneal. In a few lines:
as §2

Data set [3] has as its system CCRF S-180. Kind of data set: Antitumor activity against mouse S180 cells xenografted in KM mouse assessed as decrease in tumor weight at 25 mg/kg, ip administered qd for 9 days measured on 10th day (reference value: 2.07+/- 0.42g). It counts as functional. The conditions noted are these: route intraperitoneal. In a few lines:
as §2

A further data set concerns K562. Kind of data set: Antitumor activity against human K562 cells after 24 hrs by MTT assay. It counts as functional, cell-based. The conditions noted are these: K562, 24 h. In a few lines:
as §1

For the compound `COc1cc([C@@H](CC=C(C)C)OC(=O)c2ccccc2)c(OC)c2c1C(=O)C=CC2=O`, the IC50 is 2.2 µM in the data set with MDA-MB-231, above 100 µM in [1] and 6.7 µM with MCF7.
For the compound `COc1cc([C@@H](CC=C(C)C)OC(=O)c2ccncc2)c(OC)c2c1C(=O)C=CC2=O`, the values for the 50% inhibitory concentration (IC50) (in the data set with MDA-MB-231; in [1]; in the data set on MCF7) were 1.2 µM, above 100 µM and 6.3 µM, respectively.
Take `COc1ccc(OC)c2c1C(=O)C=C([C@@H](CC=C(C)C)OC(=O)C1CCCO1)C2=O` (stereo partly specified): the concentration for half-maximal inhibition (IC50) in the data set with MDA-MB-231 was 2.1 µM; in the data set with L929, above 100 µM; in the data set on HCT-15, 12.7 µM; in the data set on CNE it was 16.5 µM.
Turning to `COc1cc([C@@H](CC=C(C)C)OC(=O)c2ccc([N+](=O)[O-])cc2)c(OC)c2c1C(=O)C=CC2=O`, the IC50 is 16.8 µM in the data set with MDA-MB-231, above 100 µM in [1] and 15.2 µM in the data set with MCF7.
On to `COc1cc([C@@H](CC=C(C)C)OC(=O)c2ccco2)c(OC)c2c1C(=O)C=CC2=O`, for which the 50% inhibitory concentration (IC50) in the data set on MDA-MB-231 was 1.3 µM; in data set [1], above 100 µM; in the data set on MCF7 it was 2.7 µM.
As to `O=c1[nH]cc(F)c(=O)[nH]1` [FLUOROURACIL], the Activity is 34.7% in the data set on Mus musculus and 1.11 g in the data set with CCRF S-180 [3]. The inhibition in vivo at 25 mg/kg in the data set on CCRF S-180 [2] was found to be 46.5%.
As to `COc1cc([C@@H](CC=C(C)C)OC(=O)C2CCCO2)c(OC)c2c1C(=O)C=CC2=O` (stereo partly specified), the IC50 is 0.6 µM in the data set on MDA-MB-231; above 100 µM in [1]; 11.2 µM in the data set with K562; above 100 µM in the data set on L929; 18.6 µM in the data set with HCT-15; 2.5 µM in the data set on MCF7. Further, in the data set on CNE, half-maximal inhibition (IC50) was put at 20.6 µM.
For the compound `COc1ccc(C(=O)O[C@H](CC=C(C)C)c2cc(OC)c3c(c2OC)C(=O)C=CC3=O)cc1`, the IC50 with MDA-MB-231 was found to be 1.4 µM; in data set [1], 88.3 µM; with MCF7, 8.3 µM.
On to `COc1cc([C@@H](CC=C(C)C)OC(=O)C2CCOC2)c(OC)c2c1C(=O)C=CC2=O` (stereo partly specified), for which the IC50 turned out to be 0.2 µM in the data set with MDA-MB-231, 69.4 µM in data set [1] and 1.1 µM with MCF7.
As for `COc1cc([C@H](O)CC=C(C)C)c(OC)c2c1C(=O)C=CC2=O`, the half-inhibitory concentration (IC50) in the data set with MDA-MB-231 is 4.1 µM; in data set [1], 79.6 µM; with MCF7 it was 9.2 µM.
The matching figures for `COc1ccccc1C(=O)O[C@H](CC=C(C)C)c1cc(OC)c2c(c1OC)C(=O)C=CC2=O`: 4.4 µM, above 100 µM and 21.3 µM.
The matching figures for `CCC(C)C(=O)O[C@H](CC=C(C)C)c1cc(OC)c2c(c1OC)C(=O)C=CC2=O` (stereo partly specified): 5.9 µM, 93.6 µM and 4.5 µM.
Regarding `COc1cc([C@@H](CC=C(C)C)OC(=O)c2cccnc2)c(OC)c2c1C(=O)C=CC2=O`, the values for the half-maximal inhibitory concentration (IC50) (in the data set on MDA-MB-231; in [1]; in the data set on MCF7) were 6 µM, 91.7 µM and 17.4 µM, respectively.
As for `COc1cc([C@@H](CC=C(C)C)OC(C)=O)c(OC)c2c1C(=O)C=CC2=O`, the half-inhibitory concentration (IC50) in the data set with MDA-MB-231 is 3.4 µM; in [1], above 100 µM; in the data set on K562, 15.3 µM; with L929, above 100 µM; in the data set with HCT-15 it was 19.3 µM; with MCF7, 4.9 µM. The midpoint of inhibition in the data set with CNE, the IC50, lay at 58 µM.
In the case of `COc1cc([C@@H](CC=C(C)C)OC(=O)C(C)C)c(OC)c2c1C(=O)C=CC2=O`, the IC50 with MDA-MB-231 is 2.8 µM; in [1], 69.3 µM; with MCF7, 3.7 µM.
Consider `COc1cc([C@@H](CC=C(C)C)OC(=O)/C=C/c2ccccc2)c(OC)c2c1C(=O)C=CC2=O`, for which the IC50 in the data set with MDA-MB-231 is 2.4 µM; in data set [1] it was above 100 µM; with MCF7 it was 3.9 µM.
Regarding `CC(C)=CC[C@@H](O)C1=CC(=O)c2c(O)ccc(O)c2C1=O` [SHIKONIN], the IC50 in the data set on MDA-MB-231 worked out at 6.6 µM; in the data set on L929, 3.2 µM; with HCT-15, 7.3 µM; with CNE, 0.7 µM.
For the compound `COc1ccc(/C=C/C(=O)O[C@H](CC=C(C)C)c2cc(OC)c3c(c2OC)C(=O)C=CC3=O)cc1OC`, the IC50 with MDA-MB-231 was 5 µM; in data set [1] it was above 100 µM; in the data set on MCF7, 7.7 µM.
As for `CCC(=O)O[C@H](CC=C(C)C)c1cc(OC)c2c(c1OC)C(=O)C=CC2=O`, the values for the concentration for half-maximal inhibition (IC50) (in the data set with MDA-MB-231; in [1]; in the data set with MCF7) were 2.5 µM, 78.6 µM and 6.2 µM, respectively.
Regarding `C/C=C/C(=O)O[C@H](CC=C(C)C)c1cc(OC)c2c(c1OC)C(=O)C=CC2=O`, the IC50 was 1.5 µM in the data set with MDA-MB-231, 74.9 µM in data set [1] and 3.3 µM with MCF7.
The matching figures for `COc1cc([C@@H](CC=C(C)C)OC(=O)CCc2ccccc2)c(OC)c2c1C(=O)C=CC2=O`: 3.7 µM, above 100 µM and 5.9 µM.
Consider `COc1ccc(OC)c2c1C(=O)C=C([C@@H](CC=C(C)C)OC(C)=O)C2=O`, for which the half-maximal inhibitory concentration (IC50) was 7.2 µM in the data set with MDA-MB-231, above 100 µM in the data set with L929, 29.6 µM in the data set on HCT-15 and 23.1 µM with CNE.
On to `COc1cc([C@@H](CC=C(C)C)OC(=O)c2ccoc2)c(OC)c2c1C(=O)C=CC2=O`, for which the half-inhibitory concentration (IC50) in the data set with MDA-MB-231 was 0.4 µM; in data set [1] it was above 100 µM; with MCF7, 1.3 µM.
On to `CCCC(=O)O[C@H](CC=C(C)C)c1cc(OC)c2c(c1OC)C(=O)C=CC2=O`, for which the values for the concentration for half-maximal inhibition (IC50) (in the data set with MDA-MB-231; in data set [1]; with MCF7) were 4.3 µM, 86.3 µM and 5.1 µM, respectively.
For `COc1ccc(CC(=O)O[C@H](CC=C(C)C)c2cc(OC)c3c(c2OC)C(=O)C=CC3=O)cc1`, the IC50 in the data set with MDA-MB-231 was 2.3 µM; in data set [1], above 100 µM; in the data set on MCF7, 5.5 µM.

For the origin of these results see ChEMBL document CHEMBL1806447, “Semi-synthesis and antitumor activity of 6-isomers of 5, 8-O-dimethyl acylshikonin derivatives” (Eur J Med Chem, 2011).
